Reference: ChEMBL document CHEMBL4177653, “Identification of nitroimidazole-oxime derivatives targeting the polo-box domain of polo-like kinase 1” (Bioorg Med Chem, 2017)
In brackets after ≈: the same amount, converted by molar mass.

Columns and labels:
MGC-803 [1] = test: Induction of apoptosis in human MGC803 cells assessed as late apoptotic cells at 0.01 uM after 24 hrs by Annexin V-FITC/propidium iodide staining-based flow cytometry (reference value: 0%); type: functional
MGC-803 [2] = test: Induction of apoptosis in human MGC803 cells assessed as early apoptotic cells at 0.01 uM after 24 hrs by Annexin V-FITC/propidium iodide staining-based flow cytometry (reference value: 0.1%); type: functional
MGC-803 [3] = test: Antiproliferative activity against human MGC803 cells after 72 hrs by MTT assay; type: functional, cell-based; details: MGC-803, 72 h
Summary of the method: (§1)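 Cells kept in high-glucose DMEM with L-glutamine, 10% FBS, penicillin/streptomycin, at 37 °C and 5% CO2. Seeded in 96-well plates and preincubated 48 h. Compounds added at preset concentrations (6 wells each; erlotinib as positive reference) for 72 h. MTT in PBS (2.5 mg/mL) added for 4 h, formazan dissolved in DMSO, A570 read. IC50 is the concentration leaving 50% of cells surviving. Mean ± SD of three independent experiments in triplicate.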

MCF7 = test: Antiproliferative activity against human MCF7 cells after 72 hrs by MTT assay; type: functional, cell-based; details: MCF7, 72 h; summary of the method: as §1
HeLa = test: Antiproliferative activity against human HeLa cells after 72 hrs by MTT assay; type: functional, cell-based; summary of the method: as §1
HepG2 = test: Antiproliferative activity against human HepG2 cells after 72 hrs by MTT assay; type: functional, cell-based; details: HepG2, 72 h; summary of the method: as §1
[4] = Cytotoxicity against human 293T cells after 72 hrs by MTT assay; type: cell-based; details: HEK-293T cells
MGC-803 [5] = test: Induction of apoptosis in human MGC803 cells assessed as necrotic cells at 0.01 uM after 24 hrs by Annexin V-FITC/propidium iodide staining-based flow cytometry (reference value: 0%); type: functional
MGC-803 [6] = test: Induction of apoptosis in human MGC803 cells assessed as viable cells at 0.01 uM after 24 hrs by Annexin V-FITC/propidium iodide staining-based flow cytometry (reference value: 99.9%); type: functional; details: MGC-803, 24 h, read-out: Activity
MGC-803 [7] = test: Induction of apoptosis in human MGC803 cells assessed as early apoptotic cells at 0.06 uM after 24 hrs by Annexin V-FITC/propidium iodide staining-based flow cytometry (reference value: 0.1%); type: functional
MGC-803 [8] = test: Induction of apoptosis in human MGC803 cells assessed as late apoptotic cells at 0.06 uM after 24 hrs by Annexin V-FITC/propidium iodide staining-based flow cytometry (reference value: 0%); type: functional
MGC-803 [9] = test: Induction of apoptosis in human MGC803 cells assessed as necrotic cells at 0.06 uM after 24 hrs by Annexin V-FITC/propidium iodide staining-based flow cytometry (reference value: 0%); type: functional
MGC-803 [10] = test: Induction of apoptosis in human MGC803 cells assessed as viable cells at 0.06 uM after 24 hrs by Annexin V-FITC/propidium iodide staining-based flow cytometry (reference value: 99.9%); type: functional; details: MGC-803, 24 h, read-out: Activity
MGC-803 [11] = test: Induction of apoptosis in human MGC803 cells assessed as early apoptotic cells at 0.12 uM after 24 hrs by Annexin V-FITC/propidium iodide staining-based flow cytometry (reference value: 0.1%); type: functional
MGC-803 [12] = test: Induction of apoptosis in human MGC803 cells assessed as late apoptotic cells at 0.12 uM after 24 hrs by Annexin V-FITC/propidium iodide staining-based flow cytometry (reference value: 0%); type: functional
MGC-803 [13] = test: Induction of apoptosis in human MGC803 cells assessed as necrotic cells at 0.12 uM after 24 hrs by Annexin V-FITC/propidium iodide staining-based flow cytometry (reference value: 0%); type: functional
MGC-803 [14] = test: Induction of apoptosis in human MGC803 cells assessed as viable cells at 0.12 uM after 24 hrs by Annexin V-FITC/propidium iodide staining-based flow cytometry (reference value: 99.9%); type: functional; details: MGC-803, 24 h, read-out: Activity
MGC-803 [15] = test: Induction of apoptosis in human MGC803 cells after 24 hrs by Annexin V-FITC/propidium iodide staining-based flow cytometry; type: functional, cell-based

Row | Compound | IC50 (MGC-803 [3]) | IC50 (MCF7) | IC50 (HeLa) | IC50 (HepG2) | CC50 at 72 h [4] | also measured
1 | Cc1ccc(C(=O)O/N=C(/Cn2cc([N+](=O)[O-])nc2C)c2ccc(Br)cc2)cn1 | 0.005 mg/L (≈ 0.0109 µM) | 0.72 mg/L (≈ 1.57 µM) | 0.86 mg/L (≈ 1.88 µM) | 0.75 mg/L (≈ 1.64 µM) | 8300 mg/L (≈ 18100 µM) | Activity (MGC-803 [1]): 28.1%; Activity (MGC-803 [2]): 9.7%; Activity (MGC-803 [5]): 1.2%; viability at 0.01 µM (MGC-803 [6]): 61%; Activity (MGC-803 [7]): 15.4%; Activity (MGC-803 [8]): 43.2%; Activity (MGC-803 [9]): 0.2%; viability at 0.06 µM (MGC-803 [10]): 41.2%; Activity (MGC-803 [11]): 16.9%; Activity (MGC-803 [12]): 64.6%; Activity (MGC-803 [13]): 0.1%; viability at 0.12 µM (MGC-803 [14]): 18.4%; Activity (MGC-803 [15]): Dose-dependent effect
2 | Cc1nc([N+](=O)[O-])cn1C/C(=N/OC(=O)c1ccncc1)c1ccc(Br)cc1 | 0.02 mg/L (≈ 0.045 µM) | 0.87 mg/L (≈ 1.96 µM) | 1.63 mg/L (≈ 3.67 µM) | 0.81 mg/L (≈ 1.82 µM) | 80 mg/L (≈ 180 µM) | 
3 | CC1=CC(=O)C(C(C)C)=CC1=O [THYMOQUINONE] |  |  |  |  | 140 mg/L (≈ 853 µM) | 
4 | Cc1nc([N+](=O)[O-])cn1C/C(=N/OC(=O)c1ccccc1[N+](=O)[O-])c1ccc(Br)cc1 | 2.54 mg/L (≈ 5.2 µM) | 7.13 mg/L (≈ 14.6 µM) | 11.3 mg/L (≈ 23.2 µM) | 6.59 mg/L (≈ 13.5 µM) | 230 mg/L (≈ 471 µM) | 
5 | Cc1nc([N+](=O)[O-])cn1C/C(=N/OC(=O)c1ccc(F)cc1)c1ccc(Br)cc1 | 1.24 mg/L (≈ 2.69 µM) | 2.12 mg/L (≈ 4.6 µM) | 7.24 mg/L (≈ 15.7 µM) | 1.22 mg/L (≈ 2.65 µM) | 23000 mg/L (≈ 49900 µM) | 
6 | Cc1nc([N+](=O)[O-])cn1C/C(=N/OC(=O)c1cccnc1)c1ccc(Br)cc1 | 0.01 mg/L (≈ 0.0225 µM) | 0.78 mg/L (≈ 1.76 µM) | 1.51 mg/L (≈ 3.4 µM) | 0.73 mg/L (≈ 1.64 µM) | 50 mg/L (≈ 113 µM) | 
7 | Cc1nc([N+](=O)[O-])cn1C/C(=N/OC(=O)c1cccnc1Cl)c1ccc(Br)cc1 | 0.73 mg/L (≈ 1.52 µM) | 0.76 mg/L (≈ 1.59 µM) | 1.28 mg/L (≈ 2.67 µM) | 0.76 mg/L (≈ 1.59 µM) | 12000 mg/L (≈ 25100 µM) | 
8 | Cc1nc([N+](=O)[O-])cn1C/C(=N/OC(=O)c1ccc(Cl)nc1)c1ccc(Br)cc1 | 0.82 mg/L (≈ 1.71 µM) | 0.79 mg/L (≈ 1.65 µM) | 0.96 mg/L (≈ 2.01 µM) | 0.71 mg/L (≈ 1.48 µM) | 250 mg/L (≈ 522 µM) | 
9 | O=c1[nH]cc(F)c(=O)[nH]1 [FLUOROURACIL] | 1.8 mg/L (≈ 13.8 µM) | 2.19 mg/L (≈ 16.8 µM) | 3.82 mg/L (≈ 29.4 µM) | 2.24 mg/L (≈ 17.2 µM) |  | 
10 | COc1ccc(C(=O)O/N=C(/Cn2cc([N+](=O)[O-])nc2C)c2ccc(Br)cc2)cn1 | 0.03 mg/L (≈ 0.0633 µM) | 0.89 mg/L (≈ 1.88 µM) | 2.35 mg/L (≈ 4.95 µM) | 0.92 mg/L (≈ 1.94 µM) | 980 mg/L (≈ 2070 µM) | 
11 | Cc1nc([N+](=O)[O-])cn1C/C(=N/OC(=O)c1ccccc1)c1ccc(Br)cc1 | 3.66 mg/L (≈ 8.26 µM) | > 20 mg/L | > 20 mg/L | 14 mg/L (≈ 31.5 µM) | 32000 mg/L (≈ 72200 µM) | 
12 | Cc1nc([N+](=O)[O-])cn1C/C(=N/OC(=O)c1cccc(Br)c1)c1ccc(Br)cc1 | 0.04 mg/L (≈ 0.0766 µM) | 1.37 mg/L (≈ 2.62 µM) | 2.57 mg/L (≈ 4.92 µM) | 0.86 mg/L (≈ 1.65 µM) | 180 mg/L (≈ 345 µM) | 
13 | Cc1nc([N+](=O)[O-])cn1C/C(=N/OC(=O)c1ccc(Br)cc1)c1ccc(Br)cc1 | 1.48 mg/L (≈ 2.83 µM) | 2.56 mg/L (≈ 4.9 µM) | 5.67 mg/L (≈ 10.9 µM) | 2.56 mg/L (≈ 4.9 µM) | 330 mg/L (≈ 632 µM) | 
14 | Cc1nc([N+](=O)[O-])cn1C/C(=N/OC(=O)c1ccccc1Br)c1ccc(Br)cc1 | 2.63 mg/L (≈ 5.04 µM) | 3.79 mg/L (≈ 7.26 µM) | > 20 mg/L | 4.38 mg/L (≈ 8.39 µM) | 150 mg/L (≈ 287 µM) | 
15 | Cc1cccc(C(=O)O/N=C(/Cn2cc([N+](=O)[O-])nc2C)c2ccc(Br)cc2)c1 | 3.25 mg/L (≈ 7.11 µM) | 2.82 mg/L (≈ 6.17 µM) | 12.3 mg/L (≈ 27 µM) | 10.7 mg/L (≈ 23.3 µM) | 1300 mg/L (≈ 2840 µM) | 
16 | Cc1ccc(C(=O)O/N=C(/Cn2cc([N+](=O)[O-])nc2C)c2ccc(Br)cc2)cc1 | 0.81 mg/L (≈ 1.77 µM) | 1.54 mg/L (≈ 3.37 µM) | 0.96 mg/L (≈ 2.1 µM) | 0.96 mg/L (≈ 2.1 µM) | 270 mg/L (≈ 590 µM) | 
17 | Cc1nc([N+](=O)[O-])cn1C/C(=N\O)c1ccc(Br)cc1 | > 20 mg/L | > 20 mg/L | > 20 mg/L | 17.4 mg/L (≈ 51.3 µM) |  | 
18 | Cc1nc([N+](=O)[O-])cn1C/C(=N/OC(=O)c1ccccc1Cl)c1ccc(Br)cc1 | 0.16 mg/L (≈ 0.335 µM) | 1.27 mg/L (≈ 2.66 µM) | 8.53 mg/L (≈ 17.9 µM) | 1.33 mg/L (≈ 2.78 µM) | 530 mg/L (≈ 1110 µM) | 
19 | Cc1nc([N+](=O)[O-])cn1C/C(=N/OC(=O)c1ccc(Cl)cc1)c1ccc(Br)cc1 | 0.45 mg/L (≈ 0.942 µM) | 2.79 mg/L (≈ 5.84 µM) | 8.79 mg/L (≈ 18.4 µM) | 1.34 mg/L (≈ 2.81 µM) | 230 mg/L (≈ 481 µM) | 
20 | COc1ccc(C(=O)O/N=C(/Cn2cc([N+](=O)[O-])nc2C)c2ccc(Br)cc2)cc1 | 0.34 mg/L (≈ 0.718 µM) | 3.15 mg/L (≈ 6.66 µM) | 6.54 mg/L (≈ 13.8 µM) | 1.25 mg/L (≈ 2.64 µM) | 1600 mg/L (≈ 3380 µM) | 
21 | Cc1ccccc1C(=O)O/N=C(/Cn1cc([N+](=O)[O-])nc1C)c1ccc(Br)cc1 | 0.84 mg/L (≈ 1.84 µM) | 2.15 mg/L (≈ 4.7 µM) | 9.76 mg/L (≈ 21.3 µM) | 2.37 mg/L (≈ 5.18 µM) | 3800 mg/L (≈ 8310 µM) | 
22 | Cc1nc([N+](=O)[O-])cn1C/C(=N/OC(=O)c1ccc([N+](=O)[O-])cc1)c1ccc(Br)cc1 | 0.37 mg/L (≈ 0.758 µM) | 0.86 mg/L (≈ 1.76 µM) | 12.4 mg/L (≈ 25.4 µM) | 1.43 mg/L (≈ 2.93 µM) | 160 mg/L (≈ 328 µM) | 
23 | COc1ccccc1C(=O)O/N=C(/Cn1cc([N+](=O)[O-])nc1C)c1ccc(Br)cc1 | 3.53 mg/L (≈ 7.46 µM) | 3.13 mg/L (≈ 6.61 µM) | > 20 mg/L | > 20 mg/L | 500 mg/L (≈ 1060 µM) | 
24 | Cc1nc([N+](=O)[O-])cn1C/C(=N/OC(=O)c1cccc(F)c1)c1ccc(Br)cc1 | 0.21 mg/L (≈ 0.455 µM) | 1.87 mg/L (≈ 4.05 µM) | 4.55 mg/L (≈ 9.86 µM) | 0.97 mg/L (≈ 2.1 µM) | 530 mg/L (≈ 1150 µM) | 
25 | Cc1nc([N+](=O)[O-])cn1C/C(=N/OC(=O)c1cccc(Cl)c1)c1ccc(Br)cc1 | 0.18 mg/L (≈ 0.377 µM) | 0.84 mg/L (≈ 1.76 µM) | 4.09 mg/L (≈ 8.56 µM) | 1.15 mg/L (≈ 2.41 µM) | 700 mg/L (≈ 1470 µM) | 
